Laboratory results from the array DNA melting data of Ke et al. (doi:10.1101/2024.01.08.574731).

Assays:
[1] = folding enthalpy; higher = less favourable; fluorescence melt of hairpins on a sequencing array, two-state fit; details: sodium 0.088 M
In short: (§1)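 To match UV melts, fitted temperatures were raised by 9.35 °C. These fits were bootstrapped two-state models that gave melting temperature and folding enthalpy, combined by inverse variance over four replicates. The input was normalised Cy3 fluorescence of library hairpins with annealed Cy3 and quencher oligos on a sequenced MiSeq flow cell, imaged in 50 mM Na-HEPES pH 8.0, 25 mM NaCl in 2.5 °C steps up to 60 °C.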

[2] = melting temperature; fluorescence melt of hairpins on a sequencing array, two-state fit, raised by 9.35 °C to match UV melts; details: sodium 0.088 M
In short: as §1

Sequence	folding enthalpy [1] [kcal/mol]	Tm [2] [°C]
GGGTTACGAAAGTACCCC (((.(((....))).)))	-22.9	52.1
GGGTTAGGAAACTAACTC (.(((((....))))).)	-25.8	42.3
GGGTTATCGAAAGATCCC (((..(((....))))))	-24.3	34.9
GGGTTCCGAAAGGACCC (((.(((....))))))	-31.6	58.1
GGGTTCGAAAGAAAACCC ((((((....)))..)))	-23.8	42.2
GGGTTCGAAAGAAATCCC ((((((....)))..)))	-21.3	33.6
GGGTTCGAAAGAAGCCC ((((((....))).)))	-24.1	55.7
GGGTTCGCGAAAGCGCCC (((..(((....))))))	-15.3	43.6
GGGTTCGGAAACGAATCC ((.((((....)))).))	-44	53.7
GGGTTCGGAAACGAGCTC (.(.(((....))).).)	-24	37.8
GGGTTGGGAAACCAATCC ((.((((....)))).))	-32.8	50.8
GGGTTGGGAAACCAGCTC (.(.(((....))).).)	-18.6	36.1
GGTAAATCGAAAGATACC (((..(((....))))))	-15.1	30.4
GGTAACCGAAAGGTAACC (((.(((....))).)))	-20.8	50.8
GGTAACCGAAAGGTGACC (((.(((....))).)))	-36.3	55.4
GGTAACGAAAGTTACACC ((((((....)))..)))	-13.9	43.5
GGTAACGAAAGTTATACC ((((((....)))..)))	-22.1	32.6
GGTAACGAAAGTTCCACC ((((((....)))..)))	-12.3	33.3
GGTAACGAAAGTTCTACC ((((((....)))..)))	-13.9	28.2

Sequence	folding enthalpy [1] [kcal/mol]	Tm [2] [°C]
GGTAACGAAAGTTTACC ((((((....))).)))	-22.4	43.3
GGTAACGAAAGTTTGACC ((((((....)))..)))	-19.4	28.9
GGTAACGGAAACGTCACC (((.(((....))).)))	-32	42.8
GGTAACTCGAAAGAGACC (((..(((....))))))	-14.5	31.3
GGTAAGCGAAAGCTGACC (((.(((....))).)))	-26.2	58.4
GGTAAGGGAAACTTTACC (((((.(....).)))))	-21.3	36.4
GGTAATCGAAAGATACC (((.(((....))))))	-27.2	40.5
GGTAATGGAAACATTACC (((((((....)))))))	-42.8	55.9
GGTACACGAAAGTGAACC (((.(((....))).)))	-36.8	53.9
GGTACACGAAAGTGGACC (((.(((....))).)))	-38.2	67.2
GGTACCACGAAAGTGACC (((..(((....))))))	-13.4	30.1
GGTACCCGAAAGGGAACC (((.(((....))).)))	-26.8	59.7
GGTACCGGAAACGATACC ((((.((....)).))))	-31.9	42.7
GGTACCGGAAACGGTGTC (..((((....))))..)	-13.4	36.7
GGTACGGGAAACTGTGCC ((.((.(....).)).))	-31.2	43.1
GGTACTGGAAACAGCACC (((.(((....))).)))	-29.3	43.9
GGTACTGGAAACGGTACC (((((.(....).)))))	-40.9	50.4
GGTAGAGGAAACTCTACC (((((((....)))))))	-46.8	57.8
